Measurements from ChEMBL document CHEMBL1148022, “Discovery of new C3aR ligands. Part 2: amino-piperidine derivatives” (Bioorg Med Chem Lett, 2007).
The source made the active and inactive calls. No cut-off for these calls is given here.

Tests used:
[1] = Oral bioavailability in rat at 1 mg/kg; type: ADME, organism-based; settings: in vivo
In short: (§1)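 Male rats received a single oral or iv dose of 1 mg/kg.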

[2] = molecular target: T1, C3a anaphylatoxin chemotactic receptor (Homo sapiens, UniProt Q16581); assay: (§2) Displacement of [125I]C3a from human C3a receptor expressed in HMC1 cells co-expressing aequorin; type: cell-based
T1 sequence (Q16581 whole entry): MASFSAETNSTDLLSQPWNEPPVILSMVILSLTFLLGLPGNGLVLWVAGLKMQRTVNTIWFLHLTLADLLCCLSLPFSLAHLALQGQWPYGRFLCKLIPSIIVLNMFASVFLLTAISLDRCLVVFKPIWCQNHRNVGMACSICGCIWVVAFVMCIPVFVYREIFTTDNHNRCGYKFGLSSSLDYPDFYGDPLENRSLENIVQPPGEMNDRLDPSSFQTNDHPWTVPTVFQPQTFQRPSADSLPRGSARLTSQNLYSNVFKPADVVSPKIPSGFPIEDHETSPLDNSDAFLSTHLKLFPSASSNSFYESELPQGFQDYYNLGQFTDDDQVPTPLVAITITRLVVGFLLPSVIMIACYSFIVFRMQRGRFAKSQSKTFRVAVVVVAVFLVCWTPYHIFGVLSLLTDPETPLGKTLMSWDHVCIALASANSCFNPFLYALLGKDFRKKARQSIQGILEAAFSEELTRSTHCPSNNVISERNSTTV
In short: (§3)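 Scintillation proximity assay used wheat germ agglutinin beads and membranes from HMC-1 cells co-expressing Aequorin and human C3aR. Test compound was added at various concentrations with 0.02 nM ¹²⁵I-C3a in 50 mM Tris/2 mM MgCl₂/0.5% BSA. Non-specific binding was defined with 1 nM C3a. Plates were incubated 3 h at rt and read by scintillation counting. Values are means of three experiments.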

[3] = Elimination half life in rat at 1 mg/kg, iv and 1 mg/kg, po; type: ADME, organism-based; settings: in vivo; in short: as §1
[4] = Clearance in rat microsomes; type: ADME, Liver, Microsome
Hepatocyte = assay: Clearance in rat hepatocytes; type: ADME, cell-based, Liver
[5] = molecular target: T1, C3a anaphylatoxin chemotactic receptor; assay: Agonist activity at human C3a receptor expressed in HMC1 cells co-expressing aequorin; type: functional, cell-based
In short: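 They were then diluted fourfold and held 1 h at 37 °C. Compound was injected at 1% DMSO final. Luminescence was recorded for 30 s right after injection. Maximal signal was set with 50 nM C3a.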

[6] = Permeability across Caco-2 cells; type: ADME, cell-based; settings: human, read-out: permeability
[7] = molecular target: T2, C3a anaphylatoxin chemotactic receptor (Homo sapiens) (UniProt Q16581); assay: as §2; type: cell-based; in short: as §3
T2 sequence (whole entry): T1 sequence (Q16581 whole entry)

[8] = molecular target: T1, C3a anaphylatoxin chemotactic receptor; assay: Antagonist activity at human C3a receptor expressed in HMC1 cells co-expressing aequorin; type: functional, cell-based
In short: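 Aequorin/human C3aR HMC-1 cells were loaded with coelenterazine for 2 h. They were then plated and pre-treated with compound dilutions for 1 h at 37 °C, 1% DMSO. C3a agonist was then injected at 5 nM final. Light emission was the read-out.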

| Structure (SMILES) | bioavailability [1] [%] | IC50 [2] [nM] | half-life [3] [min] | CL [4] [µL/min] | further results |
| --- | --- | --- | --- | --- | --- |
| O=C(NC1CCN(C(=O)CCc2cccnc2)CC1)C(C1CCCCC1)C1CCCCC1 | 6 | 1000 | 12 | 675 |  |
| O=C(NC1CCN(C(=O)CCc2cccnc2)CC1)/C(=C/C1CCCCC1)c1ccccc1 |  | 25100 |  |  |  |
| O=C(NC1CCN(C(=O)CCc2cccnc2)CC1)C(CC1CCCCC1)c1ccccc1 (stereo not drawn) | 1 | 794 | 42 | 500 | CL (Hepatocyte): 44 µL/min |
| O=C(NC1CCN(C(=O)CCc2cccnc2)CC1)C(c1ccccc1)C1CC=CC1 (stereo not drawn) |  | 3160 |  |  |  |
| O=C(NC1CCN(C(=O)CCc2cccnc2)CC1)C(c1ccccc1)C1CCCCC1 (stereo not drawn) | 5 | 794 | 12 | 500 | EC50 [5]: 2000 nM; CL (Hepatocyte): 33 µL/min; Papp [6]: 12 ×10⁻⁶ cm/s |
| O=C(NC1CCN(C(=O)CCc2cccnc2)CC1)C1c2ccccc2Cc2ccccc21 |  | 79400 |  |  |  |
| O=C(NC1CCN(C(=O)CCc2cccnc2)CC1)C(c1ccc([N+](=O)[O-])cc1)C1CCCCC1 (stereo not drawn) |  | 316 |  |  |  |
| O=C(NC1CCN(C(=O)CCc2ccccn2)CC1)C1c2cc(Cl)ccc2Oc2ccc(Cl)cc21 |  |  |  |  | Log IC50 [7]: inactive |
| O=C(NC1CCN(C(=O)CCc2ccc(F)nc2)CC1)C(c1ccccc1)C1CCCCC1 (stereo not drawn) | 0 | 1260 | 18 | 782 | Papp [6]: 19 ×10⁻⁶ cm/s |
| O=C(NC1CCN(C(=O)CCc2cccnc2)CC1)C(c1ccc(Cl)cc1)c1ccc(Cl)cc1 | 0 | 20000 | 24 | 175 | Papp [6]: 6.3 ×10⁻⁶ cm/s |
| O=C(NC1CCN(C(=O)CCc2cccnc2)CC1)C(c1ccccc1)c1ccccc1 | 5 | 12600 | 6 | 500 | CL (Hepatocyte): 21 µL/min; IC50 [8]: 3160 nM; Papp [6]: 8.5 ×10⁻⁶ cm/s |
| O=C(NC1CCN(C(=O)/C=C/c2ccccc2F)CC1)C(c1ccccc1)C1CCCCC1 (stereo not drawn) |  | 12600 |  |  |  |
| O=C(NC1CCN(C(=O)CCc2cccnc2)CC1)C1c2cc(Cl)ccc2Oc2ccc(Cl)cc21 |  | 1580 |  |  | IC50 [8]: 631 nM |
| O=C(NC1CCN(C(=O)CCc2cccnc2)CC1)C(c1ccccc1)C1CCCCC1 (single isomer, unassigned; epimer B) |  | 316 |  |  |  |
| Cc1ccccc1C(C(=O)NC1CCN(C(=O)CCc2cccnc2)CC1)C1CCCCC1 (stereo not drawn) |  | 2510 |  |  |  |
| COc1ncccc1CCC(=O)N1CCC(NC(=O)C(c2ccccc2)C2CCCCC2)CC1 (stereo not drawn) |  | 15800 |  |  |  |
| O=C(NC1CCN(C(=O)CCc2cccnc2F)CC1)C(c1ccccc1)C1CCCCC1 (stereo not drawn) |  | 31.6 |  |  | EC50 [5]: 200 nM |
| O=C(NC1CCN(C(=O)CCc2cccnc2)CC1)C(c1ccccc1)C1CCCCC1 (single isomer, unassigned; epimer A) |  | 5010 |  |  |  |

| Structure (SMILES) | bioavailability [1] [%] | IC50 [2] [nM] | half-life [3] [min] | CL [4] [µL/min] | further results |
| --- | --- | --- | --- | --- | --- |
| Cc1cccc(C(C(=O)NC2CCN(C(=O)CCc3cccnc3)CC2)C2CCCCC2)c1 (stereo not drawn) |  | 79.4 |  |  |  |
| O=C(NC1CCN(C(=O)Cc2cccc(F)c2F)CC1)C(c1ccccc1)C1CCCCC1 (stereo not drawn) |  | 10000 |  |  |  |
| O=C(NC1CCN(C(=O)CCc2cccnc2)CC1)C(c1cc(F)c(F)c(F)c1)C1CCCCC1 (stereo not drawn) | 0 | 100 | 18 | 609 | EC50 [5]: 794 nM; CL (Hepatocyte): 17 µL/min |
| COc1ccc(C(C(=O)NC2CCN(C(=O)CCc3cccnc3)CC2)C2CCCCC2)cc1 (stereo not drawn) |  | 631 |  |  |  |
| CC1(C)CCC(C(C(=O)NC2CCN(C(=O)CCc3cccnc3)CC2)c2ccccc2)CC1 (stereo not drawn) |  | 1000 |  |  |  |
| O=C(NC1CCN(C(=O)CCc2cccnc2)CC1)C(c1ccccc1)C1CCCC1 (stereo not drawn) |  | 794 |  |  |  |
| O=C(NC1CCN(C(=O)CCc2ccccc2F)CC1)C(c1ccccc1)C1CCCCC1 (stereo not drawn) |  | 2000 |  |  |  |
| O=C(NC1CCN(C(=O)CCc2cccnc2)CC1)C(c1ccccc1)C1CCC(F)(F)CC1 (stereo not drawn) | 2 | 631 | 18 | 170 | Papp [6]: 16 ×10⁻⁶ cm/s |
| O=C(NC1CCN(C(=O)CCc2cccnc2)CC1)C(c1ccc2ccccc2c1)C1CCCCC1 (stereo not drawn) | 9 | 794 | 30 | 585 | EC50 [5]: 1580 nM |
| Cc1cc(C)cc(C(C(=O)NC2CCN(C(=O)CCc3cccnc3)CC2)C2CCCCC2)c1 (stereo not drawn) |  | 126 |  |  |  |
| O=C(NC1CCN(C(=O)/C=C/c2cccnc2)CC1)C(c1ccccc1)C1CCCCC1 (stereo not drawn) | 7 | 1000 | 18 | 238 | CL (Hepatocyte): 26 µL/min; Papp [6]: 8.5 ×10⁻⁶ cm/s |
| O=C(NC1CCN(C(=O)CCc2cccnc2)CC1)C(c1ccc(Cl)cc1)C1CCCCC1 (stereo not drawn) | 0 | 200 | 18 | 500 | CL (Hepatocyte): 28 µL/min; Papp [6]: 10 ×10⁻⁶ cm/s |
| Cc1cncc(/C=C/C(=O)N2CCC(NC(=O)C(c3ccccc3)C3CCCCC3)CC2)c1 (stereo not drawn) | 3 | 50100 | 18 | 175 | CL (Hepatocyte): 21 µL/min; Papp [6]: 7.9 ×10⁻⁶ cm/s |
| O=C(NC1CCN(C(=O)CCc2cccnc2)CC1)C(c1ccc(F)cc1)C1CCCCC1 (stereo not drawn) |  | 158 |  |  |  |
| CC1(C)CC(C(C(=O)NC2CCN(C(=O)CCc3cccnc3)CC2)c2ccccc2)CC(C)(C)C1 (stereo not drawn) |  | 63100 |  |  |  |
| O=C(NC1CCN(C(=O)CCc2ccncc2)CC1)C1c2cc(Cl)ccc2Oc2ccc(Cl)cc21 |  |  |  |  | Log IC50 [7]: inactive |
| O=C(NC1CCN(C(=O)CCc2cccnc2)CC1)C(c1ccsc1)C1CCCCC1 (stereo not drawn) |  | 200 |  |  |  |
| Cc1ccc(C(C(=O)NC2CCN(C(=O)CCc3cccnc3)CC2)C2CCCCC2)cc1 (stereo not drawn) |  | 794 |  |  |  |
